# Measured values published in publication PMC6543826 (Bioorganic chemistry, 2018).
# Columns and labels:
# RXF 393 = assay: cells; format: cell-based
# SF-268 = assay: cells; format: cell-based
# HOP-62 = assay: cells; format: cell-based
# ERK1 = ERK1 (Homo sapiens, UniProt P27361); assay: in vitro radioactive kinase assay, Ets-1 phosphorylation by ERK1; format: biochemical; conditions: ERK1 IC50, 100 μM ATP, 10 μM Ets-1
# Method in brief: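 Radiometric assay at 28–30 °C in 25 mM HEPES pH 7.5, 50 mM KCl, 0.1 mM EDTA/EGTA, 2 mM DTT, 11 mM MgCl2, 10 μg mL−1 BSA and 5% DMSO (final). 2 nM activated ERK1 was used with 10 μM His-Ets-1 (1–138). Reactions were started with [γ-32P]ATP (10 or 100 μM). IC50 came from fitting rate versus inhibitor concentration to a hyperbolic decay equation.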
# SF-539 = assay: cells; format: cell-based
# SK-MEL-2 = assay: cells; format: cell-based
# ERK2 = ERK2 (Rattus norvegicus, UniProt P63086); assay: in vitro radioactive kinase assay, Ets-1 phosphorylation by ERK2; format: biochemical
# Method in brief: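 Activated rat ERK2 (2 nM) was tested with His-Ets-1 (1–138) at 28–30 °C in HEPES pH 7.5 buffer with 11 mM MgCl2, BSA and 5% DMSO. Reactions were started with [γ-32P]ATP (10 or 100 μM).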
# UO-31 = assay: cells; format: cell-based
# K-562 = assay: cells; format: cell-based
# SR = assay: cells; format: cell-based
# JNK2 = JNK2 (Homo sapiens, UniProt P45984); assay: in vitro kinase assay, GST-c-Jun; format: biochemical
# T-47D = assay: cells; format: cell-based
# SNB-75 = assay: cells; format: cell-based
# SN12C = assay: cells; format: cell-based
# MDA-MB-468 = assay: cells; format: cell-based
# UACC-62 = assay: cells; format: cell-based
# NCI-H226 = assay: cells; format: cell-based
# MDA-MB-435 = assay: cells; format: cell-based
# RPMI-8226 = assay: cells; format: cell-based
# NCI-H460 = assay: cells; format: cell-based
# U251 = assay: cells; format: cell-based
# MOLT-4 = assay: cells; format: cell-based
# IGROV1 = assay: cells; format: cell-based
# PC-3 = assay: cells; format: cell-based
# LOX IMVI = assay: cells; format: cell-based
# A549/ATCC = assay: cells; format: cell-based
# SK-OV-3 = assay: cells; format: cell-based
# HT29 = assay: cells; format: cell-based
# HCT-15 = assay: cells; format: cell-based
# MALME-3M = assay: cells; format: cell-based
# NCI-H23 = assay: cells; format: cell-based
# BT-549 = assay: cells; format: cell-based
# OVCAR-5 = assay: cells; format: cell-based
# ERK2, sequence (P63086 whole entry): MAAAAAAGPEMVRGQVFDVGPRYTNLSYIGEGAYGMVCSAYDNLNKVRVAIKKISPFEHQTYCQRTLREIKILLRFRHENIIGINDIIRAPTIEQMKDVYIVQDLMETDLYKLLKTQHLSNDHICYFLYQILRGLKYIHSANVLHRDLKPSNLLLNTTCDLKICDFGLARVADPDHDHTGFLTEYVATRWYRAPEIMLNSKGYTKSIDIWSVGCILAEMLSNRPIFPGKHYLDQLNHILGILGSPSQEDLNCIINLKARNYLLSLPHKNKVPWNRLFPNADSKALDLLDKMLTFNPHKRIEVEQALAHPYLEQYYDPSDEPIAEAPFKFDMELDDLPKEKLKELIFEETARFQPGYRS
# JNK2, sequence (P45984 whole entry): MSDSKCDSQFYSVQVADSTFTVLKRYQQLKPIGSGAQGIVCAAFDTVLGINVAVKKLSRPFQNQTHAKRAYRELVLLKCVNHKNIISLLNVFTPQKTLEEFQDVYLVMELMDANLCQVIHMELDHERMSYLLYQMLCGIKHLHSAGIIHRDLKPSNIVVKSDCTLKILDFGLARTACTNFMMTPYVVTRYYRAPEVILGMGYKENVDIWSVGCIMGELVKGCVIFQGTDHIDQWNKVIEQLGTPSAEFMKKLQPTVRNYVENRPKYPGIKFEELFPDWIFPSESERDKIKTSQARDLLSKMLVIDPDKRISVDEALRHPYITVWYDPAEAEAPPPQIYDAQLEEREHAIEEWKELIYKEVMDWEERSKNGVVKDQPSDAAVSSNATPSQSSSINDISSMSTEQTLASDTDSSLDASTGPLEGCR
# ERK1, sequence (P27361 whole entry, species assumed): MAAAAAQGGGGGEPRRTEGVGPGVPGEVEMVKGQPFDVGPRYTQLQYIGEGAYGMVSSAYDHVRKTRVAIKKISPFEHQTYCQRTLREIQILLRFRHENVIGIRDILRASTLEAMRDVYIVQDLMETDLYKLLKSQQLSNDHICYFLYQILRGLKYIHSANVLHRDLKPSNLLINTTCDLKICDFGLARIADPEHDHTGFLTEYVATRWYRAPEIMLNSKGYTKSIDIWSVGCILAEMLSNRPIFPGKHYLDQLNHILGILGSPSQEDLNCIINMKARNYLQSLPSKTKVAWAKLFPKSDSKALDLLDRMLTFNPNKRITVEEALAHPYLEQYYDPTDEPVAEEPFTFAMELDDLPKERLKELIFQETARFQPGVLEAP
smiles,measurement,setting,value
"O=C1c2ccccc2C(=O)c2c1oc1c2c(=O)[nH]c2ccc(Cl)cc21 [3b, 2-Chloronaphtho[2′,3′:4,5]furo[3,2-c]quinoline-6,7,12(5H)-trione]",GI50,"RXF 393; Homo sapiens, RXF 393",0.21 µM
same,CC50,"RXF 393; Homo sapiens, RXF 393, read-out: LC50",2.51 µM
same,Growth percent (G%),"RXF 393; RXF 393, 10^−5 M, 48 h",−46.34%
same,TGI,"RXF 393; RXF 393, five-dose",0.58 µM
same,GI50,"SF-268; Homo sapiens, SF-268",0.46 µM
same,CC50,"SF-268; Homo sapiens, SF-268, read-out: LC50",49 µM
same,Growth percent (G%),"SF-268; SF-268, 10^−5 M, 48 h",−31.69%
same,TGI,"SF-268; SF-268, five-dose",3.98 µM
same,Growth percent (G%),"HOP-62; HOP-62, 10^−5 M, 48 h",−38.70%
same,TGI,"HOP-62; HOP-62, five-dose",0.65 µM
same,GI50,"HOP-62; Homo sapiens, HOP-62",0.2 µM
same,CC50,"HOP-62; Homo sapiens, HOP-62, read-out: LC50",3.24 µM
same,IC50,ERK1,0.5 ± 0.09 µM
same,GI50,"SF-539; Homo sapiens, SF-539",0.23 µM
same,CC50,"SF-539; Homo sapiens, SF-539, read-out: LC50",2.09 µM
same,Growth percent (G%),"SF-539; SF-539, 10^−5 M, 48 h",−27.99%
same,TGI,"SF-539; SF-539, five-dose",0.56 µM
same,GI50,"SK-MEL-2; Homo sapiens, SK-MEL-2",1.74 µM
same,CC50,"SK-MEL-2; Homo sapiens, SK-MEL-2, read-out: LC50",19.9 µM
same,Growth percent (G%),"SK-MEL-2; SK-MEL-2, 10^−5 M, 48 h",31.83%
same,TGI,"SK-MEL-2; SK-MEL-2, five-dose",5.13 µM
same,effect of excess Ets-1 (100 μM) on inhibition of ERK2,"ERK2; 5 μM inhibitor, 100 μM vs 10 μM Ets-1, 100 μM ATP",did not rescue
same,IC50,"ERK2; ERK2 IC50, 10 μM ATP",0.2 ± 0.01 µM
same,IC50,"ERK2; ERK2 IC50, 100 μM ATP, 10 μM Ets-1",0.6 ± 0.1 µM
same,IC50,"ERK2; ERK2 IC50 at 100 μM ATP /10mM Ets-1, Table 4, 100 μM ATP /10mM Ets-1",0.6 ± 0.1 µM
same,GI50,"UO-31; Homo sapiens, UO-31",0.19 µM
same,CC50,"UO-31; Homo sapiens, UO-31, read-out: LC50",2.51 µM
same,Growth percent (G%),"UO-31; UO-31, 10^−5 M, 48 h",−54.91%
same,TGI,"UO-31; UO-31, five-dose",0.60 µM
same,GI50,"K-562; Homo sapiens, K562",0.37 µM
same,CC50,"K-562; Homo sapiens, K562, read-out: LC50",50.1 µM
same,Growth percent (G%),"K-562; K-562, 10^−5 M, 48 h",12.90%
same,TGI,"K-562; K-562, five-dose",2.00 µM
same,Growth percent (G%),"SR; 10^−5 M, 48 h",33.72%
same,GI50,SR; Homo sapiens,0.5 µM
same,CC50,"SR; Homo sapiens, read-out: LC50",> 100 µM
same,TGI,SR; five-dose,3.98 µM
same,IC50,JNK2,24 ± 1.24 µM
same,ability to inhibit JNK2 (in words),JNK2,little tendency to inhibit
same,GI50,"T-47D; Homo sapiens, T47D",0.26 µM
same,CC50,"T-47D; Homo sapiens, T47D, read-out: LC50",5.13 µM
same,Growth percent (G%),"T-47D; T-47D, 10^−5 M, 48 h",−58.11%
same,TGI,"T-47D; T-47D, five-dose",0.98 µM
same,GI50,"SNB-75; Homo sapiens, SNB-75",0.16 µM
same,CC50,"SNB-75; Homo sapiens, SNB-75, read-out: LC50",1.29 µM
same,Growth percent (G%),"SNB-75; SNB-75, 10^−5 M, 48 h",−9.01%
same,TGI,"SNB-75; SNB-75, five-dose",0.42 µM
same,Growth percent (G%),"SN12C; 10^−5 M, 48 h",−26.26%
same,GI50,SN12C; Homo sapiens,0.2 µM
same,CC50,"SN12C; Homo sapiens, read-out: LC50",1.35 µM
same,TGI,SN12C; five-dose,0.47 µM
same,GI50,"MDA-MB-468; Homo sapiens, MDA-MB-468",0.25 µM
same,CC50,"MDA-MB-468; Homo sapiens, MDA-MB-468, read-out: LC50",4.57 µM
same,Growth percent (G%),"MDA-MB-468; MDA-MB-468, 10^−5 M, 48 h",−32.41%
same,TGI,"MDA-MB-468; MDA-MB-468, five-dose",0.87 µM
same,GI50,"UACC-62; Homo sapiens, UACC-62",0.28 µM
same,CC50,"UACC-62; Homo sapiens, UACC-62, read-out: LC50",3.98 µM
same,Growth percent (G%),"UACC-62; UACC-62, 10^−5 M, 48 h",75.08%
same,TGI,"UACC-62; UACC-62, five-dose",1.15 µM
same,GI50,"NCI-H226; Homo sapiens, NCI-H226",0.14 µM
same,CC50,"NCI-H226; Homo sapiens, NCI-H226, read-out: LC50",0.87 µM
same,Growth percent (G%),"NCI-H226; NCI-H226, 10^−5 M, 48 h",−28.80%
same,TGI,"NCI-H226; NCI-H226, five-dose",0.35 µM
same,GI50,"MDA-MB-435; Homo sapiens, MDA-MB-435",0.3 µM
same,CC50,"MDA-MB-435; Homo sapiens, MDA-MB-435, read-out: LC50",4.07 µM
same,Growth percent (G%),"MDA-MB-435; MDA-MB-435, 10^−5 M, 48 h",10.25%
same,TGI,"MDA-MB-435; MDA-MB-435, five-dose",1.20 µM
same,GI50,"RPMI-8226; Homo sapiens, RPMI-8226",0.39 µM
same,CC50,"RPMI-8226; Homo sapiens, RPMI-8226, read-out: LC50",> 100 µM
same,Growth percent (G%),"RPMI-8226; RPMI-8226, 10^−5 M, 48 h",4.83%
same,TGI,"RPMI-8226; RPMI-8226, five-dose",2.63 µM
same,GI50,"NCI-H460; Homo sapiens, NCI-H460",0.22 µM
same,CC50,"NCI-H460; Homo sapiens, NCI-H460, read-out: LC50",1.48 µM
same,Growth percent (G%),"NCI-H460; NCI-H460, 10^−5 M, 48 h",−69.73%
same,TGI,"NCI-H460; NCI-H460, five-dose",0.49 µM
same,GI50,"U251; Homo sapiens, U-251",0.27 µM
same,CC50,"U251; Homo sapiens, U-251, read-out: LC50",2.82 µM
same,Growth percent (G%),"U251; U251, 10^−5 M, 48 h",−77.55%
same,TGI,"U251; U251, five-dose",0.76 µM
same,GI50,"MOLT-4; Homo sapiens, MOLT-4",0.44 µM
same,CC50,"MOLT-4; Homo sapiens, MOLT-4, read-out: LC50",> 100 µM
same,Growth percent (G%),"MOLT-4; MOLT-4, 10^−5 M, 48 h",18.44%
same,TGI,"MOLT-4; MOLT-4, five-dose",3.16 µM
same,GI50,"IGROV1; Homo sapiens, IGROV-1",0.22 µM
same,CC50,"IGROV1; Homo sapiens, IGROV-1, read-out: LC50",3.47 µM
same,Growth percent (G%),"IGROV1; IGROV1, 10^−5 M, 48 h",−3.63%
same,TGI,"IGROV1; IGROV1, five-dose",0.74 µM
same,GI50,"PC-3; Homo sapiens, PC-3",0.18 µM
same,CC50,"PC-3; Homo sapiens, PC-3, read-out: LC50",1.58 µM
same,Growth percent (G%),"PC-3; PC-3, 10^−5 M, 48 h",−33.26%
same,TGI,"PC-3; PC-3, five-dose",0.46 µM
same,Growth percent (G%),"LOX IMVI; 10^−5 M, 48 h",11.13%
same,GI50,LOX IMVI; Homo sapiens,0.32 µM
same,CC50,"LOX IMVI; Homo sapiens, read-out: LC50",3.98 µM
same,TGI,LOX IMVI; five-dose,1.32 µM
same,Growth percent (G%),"A549/ATCC; A549/ATCC, 10^−5 M, 48 h",−0.05%
same,TGI,"A549/ATCC; A549/ATCC, five-dose",2.88 µM
same,GI50,"A549/ATCC; Homo sapiens, A549",1.02 µM
same,CC50,"A549/ATCC; Homo sapiens, A549, read-out: LC50",8.32 µM
same,GI50,"SK-OV-3; Homo sapiens, SK-OV-3",0.35 µM
same,CC50,"SK-OV-3; Homo sapiens, SK-OV-3, read-out: LC50",5.62 µM
same,Growth percent (G%),"SK-OV-3; SK-OV-3, 10^−5 M, 48 h",1.64%
same,TGI,"SK-OV-3; SK-OV-3, five-dose",1.78 µM
same,Growth percent (G%),"HT29; HT29, 10^−5 M, 48 h",66.37%
same,TGI,"HT29; HT29, five-dose",12.88 µM
same,GI50,"HT29; Homo sapiens, HT-29",3.72 µM
same,CC50,"HT29; Homo sapiens, HT-29, read-out: LC50",39.8 µM
same,Growth percent (G%),"HCT-15; HCT-15, 10^−5 M, 48 h",−31.10%
same,TGI,"HCT-15; HCT-15, five-dose",0.51 µM
same,GI50,"HCT-15; Homo sapiens, HCT-15",0.21 µM
same,CC50,"HCT-15; Homo sapiens, HCT-15, read-out: LC50",2 µM
same,GI50,"MALME-3M; Homo sapiens, Malme-3M",0.23 µM
same,CC50,"MALME-3M; Homo sapiens, Malme-3M, read-out: LC50",0.85 µM
same,Growth percent (G%),"MALME-3M; MALME-3M, 10^−5 M, 48 h",−51.66%
same,GI50,"NCI-H23; Homo sapiens, NCI-H23",0.35 µM
same,CC50,"NCI-H23; Homo sapiens, NCI-H23, read-out: LC50",7.08 µM
same,Growth percent (G%),"NCI-H23; NCI-H23, 10^−5 M, 48 h",21.21%
same,TGI,"NCI-H23; NCI-H23, five-dose",1.82 µM
same,Growth percent (G%),"BT-549; BT-549, 10^−5 M, 48 h",37.99%
same,TGI,"BT-549; BT-549, five-dose",1.32 µM
same,GI50,"BT-549; Homo sapiens, BT-549",0.3 µM
same,CC50,"BT-549; Homo sapiens, BT-549, read-out: LC50",6.76 µM
same,GI50,"OVCAR-5; Homo sapiens, OVCAR-5",3.47 µM
same,CC50,"OVCAR-5; Homo sapiens, OVCAR-5, read-out: LC50",40.7 µM
same,Growth percent (G%),"OVCAR-5; OVCAR-5, 10^−5 M, 48 h",52.70%
same,TGI,"OVCAR-5; OVCAR-5, five-dose",14.79 µM
